E-selectin induc: E-selectin induction on HUVECs | P16581 | HUVEC E-selectin immunofluorescence imaging; normalized: neutral wells 0, TNF-alpha wells 100 | activation, % at 7.58 µM | hit rate 0.37% among 260,000 | AID 686992;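 active means mean E-selectin-positive cell signal at least 10% of the positive control, reached in at least 60% of replicates, without over 20% cell loss; inconclusive means no rule given, readout overlaps actives, possibly toxicity-flagged; inactive means the rest, including those meeting only one limit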
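Test system: HUVEC; input: 3,000 HUVEC/well; measured by: immunofluorescence imaging; read-out: % PE-positive cells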
miR-122 sensor: inhibitors of miR-122 in Huh7 cells | hit rate 0.3% among 340,000 | activation (reporter increase), % at 12.5 µM | Huh7 miR-122 Renilla luciferase sensor, 48 h; neutral wells = 0, positive control = 100;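 active means mean replicate activation score at least 90 and every replicate individually at or above 90; inconclusive means only one of the two criteria met; inactive means neither criterion met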;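 further: higher luciferase means less miR-122 activity so hits act as miR-122 inhibitors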
SIRT5 block: sirtuin-5 (human) deacylase inhibition; Q9NXA8; Purified SirT5, succinyl-peptide AMC, trypsin-coupled fluorescence; inhibition, % at 15 µM; hit rate 1.1% among 330,000; AID 652115; in the data active means inhibition above about 15%; inconclusive means no clear call, values can overlap the other calls
Target sequence (Q9NXA8 whole entry, looked up): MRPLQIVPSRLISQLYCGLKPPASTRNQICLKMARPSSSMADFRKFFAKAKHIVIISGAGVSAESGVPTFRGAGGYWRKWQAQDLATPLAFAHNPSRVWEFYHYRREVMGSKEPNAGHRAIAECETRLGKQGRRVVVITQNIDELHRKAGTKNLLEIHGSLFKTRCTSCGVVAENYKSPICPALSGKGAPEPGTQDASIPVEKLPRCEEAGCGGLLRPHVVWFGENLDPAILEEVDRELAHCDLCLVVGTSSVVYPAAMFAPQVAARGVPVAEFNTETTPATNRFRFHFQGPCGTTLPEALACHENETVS
S100A4 inh HTS: inhibitors of human S100A4 binding to myosin IIA peptide; S100A4/TAMRA-MyoIIA peptide fluorescence polarization; inhibition, % at 10.7 µM; hit rate 0.14% among 360,000;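 active means mean inhibition of at least 70% across replicates, with every replicate also reaching that level; inconclusive means mean inhibition reaches 70% but some replicates fall short; inactive means mean inhibition below 70%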
Target sequence (P26447 whole entry, looked up): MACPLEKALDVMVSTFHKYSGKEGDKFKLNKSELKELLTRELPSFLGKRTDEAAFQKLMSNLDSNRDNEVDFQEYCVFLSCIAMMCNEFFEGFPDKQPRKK
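Material: S100A4 monomer protein | Medium: HEPES pH 7.2 with CaCl2, KCl, NaCl, DTT, Triton | Reagent: Labelled myosin peptide probe, 5 nM | Doses: One dose per compound | Times: 5 min incubation before reading | Benchmarks: Neutral control DMSO, positive control TFP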
FGF22 binding: binders of recombinant human FGF22 by thermal shift; Q9HCT0; SYPRO orange fluorescence; percent of sucrose octasulfate shift, DMSO zero; activity (Tm shift, normalised), % at 9.99 µM; AID 651658; hit rate 1.5% among 340,000;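 active means mean Tm shift, scaled 0 neutral to 100 positive control, at about 1.3% or above, every replicate too, limit read from the data; inconclusive means no clear call, values can overlap the other calls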
Target sequence (Q9HCT0 whole entry, looked up): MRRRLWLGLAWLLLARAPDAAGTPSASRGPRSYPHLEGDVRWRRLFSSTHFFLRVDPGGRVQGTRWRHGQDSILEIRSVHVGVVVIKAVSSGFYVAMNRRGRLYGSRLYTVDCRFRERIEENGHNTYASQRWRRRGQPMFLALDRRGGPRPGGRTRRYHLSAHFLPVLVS
Of the large screens only hits and unclear results are named; the others gave an inactive call; [ ] = dose if it differs, or a comment. Compounds with a hit are over-represented: about 2.5% of the library has one in this group of screens.

CN(C)C(=O)[C@H]1[C@H](CO)[C@H]2Cn3c(ccc(C4=CCCC4)c3=O)[C@@H]1N2Cc1ccccn1	none (no result: miR-122 sensor, FGF22 binding)
CCCC(=O)Nc1ccc2c(c1)C(=O)N(C)C[C@@H](OC)[C@H](C)CN(Cc1ccccn1)[C@H](C)CO2	none (no result: miR-122 sensor)
Cc1ccc(S[C@]2(C(=O)NC(C)C)CC(=O)N(C3CCCCC3)[C@@H]2c2ccc(CO)cc2I)cc1	none (no result: E-selectin induc, miR-122 sensor)
C#CCN([C@H](/C=C/C1CC1)[C@@H](O)Cc1ccccc1)[C@@H]1C(=O)N2[C@@H]1SC(C)(C)[C@@H]2C(=O)OC	none (no result: E-selectin induc, miR-122 sensor)
COc1cc(-c2c(-c3ccc4c(c3)OCO4)noc2-c2ccsc2)ccc1F	SIRT5 block 17.0
CS(=O)(=O)N1CC2(C1)[C@H](c1ccccc1)[C@@H](CO)N2Cc1ccccc1	none (no result: miR-122 sensor)
CSc1ncccc1C(=O)OCC(=O)Nc1ccc(C)c(S(=O)(=O)N2CCOCC2)c1	FGF22 binding 43 (no result: SIRT5 block)
Cc1nn(-c2ccccc2)c(C)c1/C=N/NC(=O)c1cc(-c2ccc(Br)s2)[nH]n1	none (no result: E-selectin induc, SIRT5 block, S100A4 inh HTS, FGF22 binding)
CCOC(=O)C1=C(C)N=c2s/c(=C\c3ccc(OCC(=O)O)cc3)c(=O)n2C1c1ccc(OC(C)C)cc1 (stereo not given)	none (no result: SIRT5 block, S100A4 inh HTS, FGF22 binding)
C[C@@H]1CN([C@@H](C)CO)S(=O)(=O)c2ccc(-c3cccc(C(=O)N(C)C)c3)cc2O[C@H]1CN(C)Cc1ccc2c(c1)OCO2	SIRT5 block 19 (no result: E-selectin induc)
CCC(=O)N1C[C@@H](C)[C@@H](OC)CN(C)C(=O)c2ccc(NC(=O)Nc3cccc(F)c3)cc2OC[C@H]1C	none
CCC(=O)N1[C@H](CO)[C@H](c2ccc(C3=CCCCC3)cc2)[C@H]1CNCC1CCC1	none (no result: miR-122 sensor, FGF22 binding)
C[C@@H]1CCCCO[C@@H](CN(C)CC2CCCCC2)[C@@H](C)CN([C@H](C)CO)C(=O)c2cc(NC(=O)CCC(F)(F)F)ccc2O1	miR-122 sensor 104[16.7 µM] (no result: SIRT5 block, S100A4 inh HTS)
Cc1ccc(-c2ccc3c(c2)O[C@@H](CN(C)Cc2ccccn2)[C@H](C)CN([C@@H](C)CO)S3(=O)=O)cc1	SIRT5 block 19
CCCC(=O)Nc1ccc2c(c1)C(=O)N(C)[C@@H]1CC[C@H](CC(=O)NCCCN(C)C)O[C@@H]1CO2	none
COc1ccc(NC(=O)N(C)C[C@H]2Oc3ccc(NC(=O)Cc4cn(C)c5ccccc45)cc3C(=O)N([C@@H](C)CO)C[C@@H]2C)cc1	none
O=C1COc2ccc(C(=O)COC(=O)CNC(=O)c3ccco3)cc2N1	FGF22 binding 43 (no result: miR-122 sensor)
CO[C@@H]1CN(C)C(=O)c2ccc(NC(=O)NC(C)C)cc2OC[C@@H](C)N(Cc2ccccc2)C[C@@H]1C	SIRT5 block 18
C[C@H]1CN([C@@H](C)CO)C(=O)Cc2cc(NC(=O)Nc3ccc(C(F)(F)F)cc3)ccc2O[C@H]1CN(C)Cc1ccccc1	none
O=C(NCC1CCCCC1)[C@@H]1[C@@H](CO)[C@@H]2Cn3c(ccc(-c4cccnc4)c3=O)[C@H]1N2	none (no result: miR-122 sensor, FGF22 binding)
C[C@@H](NC(=O)C[C@@H]1C[C@@H]2c3cc(NC(=O)CN(C)C)ccc3O[C@@H]2[C@H](CO)O1)c1ccccc1	none
C[C@@H]1CN([C@H](C)CO)C(=O)c2cccc(NC(=O)c3nc4ccccc4s3)c2O[C@@H]1CN(C)Cc1ccccc1	none
CCCC#Cc1ccc2c(c1)O[C@@H](CN(C)C(=O)c1cnccn1)[C@@H](C)CN([C@@H](C)CO)S2(=O)=O	SIRT5 block 27.9
COc1ccc2c3c(n(C)c2c1)[C@@H](CO)N(C(=O)C1CCCC1)CC31CCN(C)CC1	none (no result: miR-122 sensor)
CC(C)NC(=O)N(C)C[C@@H]1Oc2ccc(NC(=O)CCCN(C)C)cc2C(=O)N([C@H](C)CO)C[C@H]1C	E-selectin induc inconclusive
O=C(COc1ccc(S(=O)(=O)NC2CCCC2)cc1)NCC1CCCO1 (stereo not given)	FGF22 binding 43 (no result: miR-122 sensor)
C[C@H](CO)N1C[C@H](C)[C@@H](CN(C)Cc2ccc(Oc3ccccc3)cc2)Oc2c(NC(=O)CCCCCC(=O)Nc3ccccc3N)cccc2C1=O	SIRT5 block 22 (no result: miR-122 sensor)
Cc1cc(C)c(C(=O)Nc2cccc(F)c2)c(Cl)n1	FGF22 binding 43.0 (no result: E-selectin induc, miR-122 sensor)
NC(=O)[C@H]1[C@@H]2C(=O)O[C@@H](c3ccccc3)[C@@H](c3ccccc3)N2[C@@H](c2ccccc2OCCO)[C@]12C(=O)Nc1ccc(C#CC3(O)CCCCCC3)cc12	SIRT5 block 16.0 (no result: E-selectin induc, miR-122 sensor)
C[C@@H]1CN([C@@H](C)CO)C(=O)c2cc(NC(=O)CCC(F)(F)F)ccc2O[C@@H](C)CCCCO[C@H]1CN(C)Cc1ccc(C(=O)O)cc1	none
Cc1nn(-c2ccccn2)c2c1C(=O)CC(C)(C)C2N=[N+]=[N-] (stereo not given)	FGF22 binding 43 (no result: miR-122 sensor, SIRT5 block)
CCCNC(=O)N1[C@@H]2CN(C(=O)c3ccncc3)c3ccccc3[C@@H]2[C@@H]1CO	none
CN1CCN(C(=O)C[C@@H]2CC[C@H]3[C@@H](COc4ccc(NC(=O)c5cccs5)cc4C(=O)N3C)O2)CC1	none
COc1ccc(NC(=O)CN2C(=O)S/C(=C/c3cccn3-c3ccc(C(=O)O)cc3)C2=O)cc1	none
O=C(c1cnccn1)N1CC(=O)N2[C@H](CO)[C@@H](c3ccc(C4=CCCCC4)cc3)[C@@H]2C1	SIRT5 block 28 (no result: miR-122 sensor, FGF22 binding)
COc1ccc(Cn2cc(C(=O)O)c(=O)c3ccccc32)cc1	FGF22 binding 43
C[C@@]12C(=O)N(c3ccc(Br)cc3)C(=O)N1[C@@H]1c3ccccc3OC[C@@H]1[C@H]2c1ccccc1	FGF22 binding 1.5
Cc1cc(C(=O)Nc2cccc3c2O[C@H](CN(C)Cc2ccc(C(F)(F)F)cc2)[C@@H](C)CN([C@H](C)CO)C3=O)n(C)n1	miR-122 sensor 276[16.7 µM]
CCCCN(C)CCNC(=O)c1ccc(Cn2c(=S)[nH]c3ccc(Br)cc3c2=O)cc1	SIRT5 block 49 (no result: E-selectin induc, miR-122 sensor)
Cc1nnc(SCC2=C(C(=O)O)N3C(=O)C(NC(=O)Cn4ncc(Cl)c4C)C3SC2)s1 (stereo not given)	FGF22 binding 43 (no result: miR-122 sensor)
CCCC#Cc1ccc2c(c1)O[C@H](CN(C)C(=O)c1ccccn1)[C@@H](C)CN([C@H](C)CO)S2(=O)=O	miR-122 sensor 128.0[16.7 µM]
OCC1CCN(Cc2cn(Cc3ccccc3)nc2-c2cc3ccccc3o2)CC1	FGF22 binding 43.7 (no result: miR-122 sensor)
C[C@H]1CN([C@@H](C)CO)C(=O)c2cccc(NC(=O)c3nc4ccccc4s3)c2O[C@@H]1CN(C)Cc1ccc(C(F)(F)F)cc1	E-selectin induc 48.3, SIRT5 block 20.9
O=C(NCC[C@@H]1CC[C@@H](NC(=O)C2CCCCC2)[C@@H](CO)O1)Nc1ccc(Cl)cc1	none
C[C@@H]1CN([C@@H](C)CO)C(=O)c2cc(C#CC3CCCCC3)cnc2O[C@@H]1CN(C)S(=O)(=O)c1ccccc1	SIRT5 block 15.6
O=C(NC1CCCCCCC1)c1ccc2c(c1)OCO2	none (no result: SIRT5 block, S100A4 inh HTS, FGF22 binding)
C[C@H]1CN([C@@H](C)CO)C(=O)c2cccc(NC(=O)c3ccc(-c4nccs4)cc3)c2O[C@H]1CN(C)Cc1ccc(Oc2ccccc2)cc1	E-selectin induc inconclusive, SIRT5 block 21
COc1ccc(CN2C(C)C3C(C)=CC2C2C(=O)N(C)C(=O)C32)cc1 (stereo not given)	none (no result: E-selectin induc, miR-122 sensor)
Cc1ccc(NC(=S)Nc2ccc(OC(F)F)c(Cl)c2)cc1F	FGF22 binding 43 (no result: E-selectin induc, miR-122 sensor)
C[C@@H](NC(=O)C[C@@H]1CC[C@H]2[C@@H](COC[C@@H](O)CN2C(=O)Nc2cccc(Cl)c2)O1)c1ccccc1	none (no result: SIRT5 block, S100A4 inh HTS)
Cc1cc(C)cc(NC2=NC3(CCCCC3)N=C(N)N2)c1	miR-122 sensor 109 (no result: E-selectin induc, SIRT5 block, S100A4 inh HTS, FGF22 binding)
O=C(NCC(=O)N(CC1CCCO1)C(C(=O)NC1CCCCC1)c1ccccc1)c1cccs1 (stereo not given)	none (no result: E-selectin induc, miR-122 sensor)
CN1C(=O)c2cc(NS(C)(=O)=O)ccc2OC[C@@H]2O[C@H](CC(=O)NCc3ccc(-c4ccccc4)cc3)CC[C@H]21	none (no result: miR-122 sensor)
O=C(N[C@H]1CC[C@@H](CCNS(=O)(=O)c2ccc(Cl)cc2)O[C@@H]1CO)c1cccc(F)c1	none (no result: miR-122 sensor)

Compound activity: PubChem, Broad Institute
